The source of these data is ChEMBL document CHEMBL2040828 (J Med Chem, 2012).

Data set [1] is described as follows: Irreversible inhibition of hepatitis C virus NS5B polymerase. On the set-up: species or system Hepacivirus hominis.
In a further data set the test system is Hepatitis C virus. In words: Antiviral activity against HCV by cell based replicon assay. The data set is classed as functional, organism-based, Hepacivirus hominis.
The nature of data set [2]: AUC in rat at 10 mg/kg, po. On the set-up: dose 10 mg/kg, route oral. Conditions: plasma; call rule not given here. The data set is classed as ADME, organism-based. An outline of the steps: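 Single-dose pharmacokinetics: rats were dosed at 10 mg/kg, and monkeys and dogs at 3 mg/kg. Oral AUC, clearance, half-life and bioavailability were determined. All doses were given in 0.4% MC vehicle.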

The next data set addresses T1, Lupus La protein (Homo sapiens, UniProt P05455).
T1 sequence (P05455 whole entry): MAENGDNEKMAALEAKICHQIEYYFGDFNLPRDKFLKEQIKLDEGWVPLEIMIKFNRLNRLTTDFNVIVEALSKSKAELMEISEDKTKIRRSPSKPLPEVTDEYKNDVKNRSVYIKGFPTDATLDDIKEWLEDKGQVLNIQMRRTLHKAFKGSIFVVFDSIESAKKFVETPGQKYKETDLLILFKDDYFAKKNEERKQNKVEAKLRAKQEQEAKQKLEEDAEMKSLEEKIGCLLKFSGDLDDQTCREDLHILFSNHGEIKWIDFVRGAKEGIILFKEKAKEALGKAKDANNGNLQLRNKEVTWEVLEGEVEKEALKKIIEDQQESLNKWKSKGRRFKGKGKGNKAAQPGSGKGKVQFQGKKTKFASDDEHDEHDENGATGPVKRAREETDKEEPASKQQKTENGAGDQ
In words: Binding affinity to human La antigen by NMR based ALARM assay. In kind it is ADME. In outline: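 NMR-based ALARM assay. The compound was incubated with human La antigen, and NMR was used to monitor reaction with the antigen's reactive thiols.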

Data set [3] relates to Salmonella typhimurium. In words: Mutagenic activity in Salmonella typhimurium by mini-AMES test in presence of S9 fraction. In kind it is toxicity, organism-based. The note with it: salmonella enterica subsp. enterica serovar typhimurium.
Data set [4] has as its system Salmonella typhimurium. In words: Mutagenic activity in Salmonella typhimurium by mini-AMES test in absence of S9 fraction. In kind it is toxicity, organism-based. Conditions: salmonella enterica subsp. enterica serovar typhimurium.
Data set [5] in a line: Mutagenic activity in micronuclei assessed as induction of chromosomal damage.

`Cc1cc2c(-c3ccc[nH]c3=O)c(C(=O)NS(=O)(=O)C3CC3)n(Cc3cc([N+](=O)[O-])ccc3F)c2cc1F` registered an IC50 in data set [1] of 7 nM. The response in the data set with Hepatitis C virus was half-maximal at 4 nM (EC50). The AUC in data set [2] was 0.35 µM·h.
`Cc1ccc2c(c1)c(-c1ccc[nH]c1=O)c(C(=O)NS(=O)(=O)C1CC1)n2Cc1cc([N+](=O)[O-])ccc1Cl` displayed an IC50 in data set [1] of 7 nM. In addition, in the data set with Hepatitis C virus, the EC50 was found to be 16 nM.
For the compound `CCc1ccc2c(c1)c(-c1ccc[nH]c1=O)c(C(=O)NS(=O)(=O)C1CC1)n2Cc1cc([N+](=O)[O-])ccc1F`, the IC50 in data set [1] amounted to 4 nM. The concentration giving a half-maximal response (EC50) in the data set on Hepatitis C virus was 1 nM. Moreover, the exposure (AUC) in data set [2] worked out at 0.17 µM·h. For the same compound, the Activity result is listed as “Not Active” at Lupus La protein, “Non-toxic” in the data set on Salmonella typhimurium [3], “Non-toxic” in the data set with Salmonella typhimurium [4] and “Non-toxic” in data set [5].
For `O=C(NS(=O)(=O)C1CC1)c1c(-c2ccc[nH]c2=O)c2cc(C(F)(F)F)ccc2n1Cc1cc([N+](=O)[O-])ccc1F`, half-maximal inhibition in data set [1] (IC50) required 4 nM. Besides, it took 2 nM to reach a half-maximal effect in the data set with Hepatitis C virus (EC50).
Taken in the same sequence, the figures for `Cc1ccc2c(c1)c(-c1ccc[nH]c1=O)c(C(=O)NS(=O)(=O)C1CC1)n2Cc1cc(S(C)(=O)=O)cc(C#N)c1F` were 3 nM and 5 nM.
In the case of `Cc1ccc2c(c1)c(-c1ccc[nH]c1=O)c(C(=O)NS(=O)(=O)C1CC1)n2Cc1cc(F)ccc1F`, in data set [1], half-maximal inhibition (IC50) was put at 6 nM.
Turning to `Cc1ccc2c(c1)c(-c1ccc(C)[nH]c1=O)c(C(=O)O)n2Cc1cc([N+](=O)[O-])ccc1F`, the IC50 in data set [1] worked out at 13 nM. Besides, the EC50 in the data set with Hepatitis C virus stood at 30 nM.
The corresponding values for `Cc1ccc2c(c1)c(-c1ccc[nH]c1=O)c(C(=O)NS(=O)(=O)C1CC1)n2Cc1cc([S+]([O-])C(F)(F)F)ccc1Cl` (centres undefined) are 14 nM and 3400 nM.
Turning to `Cc1ccc2c(c1)c(-c1ccc[nH]c1=O)c(C(=O)NS(=O)(=O)C(C)C)n2Cc1cc([N+](=O)[O-])ccc1F`, the midpoint of inhibition in data set [1], the IC50, lay at 4 nM. In the data set on Hepatitis C virus, this compound yielded an EC50 of 3 nM.
In data set [1], `O=C(NS(=O)(=O)C1CC1)c1c(-c2ccc[nH]c2=O)c2ccccc2n1Cc1cc([N+](=O)[O-])ccc1F` had an IC50 of 4 nM. The compound also gave an EC50 in the data set with Hepatitis C virus of 6 nM.
Take `Cc1ccc2c(c1)c(-c1ccc(C)[nH]c1=O)c(C(=O)NS(=O)(=O)C1CC1)n2Cc1cc([N+](=O)[O-])ccc1F`: the 50% inhibitory concentration (IC50) in data set [1] amounted to 12 nM. Moreover, the EC50 in the data set on Hepatitis C virus came to 9 nM.
Taken in the same sequence, the figures for `Cc1ccc2c(c1)c(-c1ccc[nH]c1=O)c(C(=O)NS(=O)(=O)C1CC1)n2Cc1cc(S(C)(=O)=O)ccc1F` were 6 nM and 580 nM.
As for `Cc1ccc2c(c1)c(-c1ccc[nH]c1=O)c(C(=O)N[S+]([O-])C(C)C)n2Cc1cc([N+](=O)[O-])ccc1F` (centres undefined), in data set [1], the IC50 is 7 nM. In addition, in the data set with Hepatitis C virus, the 50% effective concentration (EC50) is 2 nM.
In data set [1], `CCc1ccc2c(c1)c(-c1ccc[nH]c1=O)c(C(=O)NS(=O)(=O)C1CC1)n2Cc1cc(S(C)(=O)=O)c(Cl)cc1F` returned a half-maximal inhibitory concentration (IC50) of 2 nM. Also, in the data set on Hepatitis C virus, a half-maximal effect (EC50) was put at 60 nM.
As for `Cc1ccc2c(c1)c(-c1ccc[nH]c1=O)c(C(=O)O)n2Cc1cc([N+](=O)[O-])ccc1F`, it took 3 nM to reach half-maximal inhibition in data set [1] (IC50). In the data set on Hepatitis C virus, the midpoint of the response, the EC50, lay at 1 nM. Moreover, the exposure (AUC) in data set [2] worked out at 0.14 µM·h.
`Cc1ccc2c(c1)c(-c1ccc[nH]c1=O)c(C(=O)NS(=O)(=O)C1CC1)n2Cc1c(F)c(F)cc(C(N)=O)c1F` had an IC50 in data set [1] of 14 nM. Besides, the midpoint of the response with Hepatitis C virus, the EC50, lay at 3300 nM.
With `Nc1cc(Cn2c(C(=O)O)c(-c3ccc[nH]c3=O)c3cc(Cl)ccc32)ccn1`, the midpoint of inhibition in data set [1], the IC50, lay at 53 nM.

Usually IC50 stands for the midpoint of a concentration-inhibition curve. A high value points to a need for much substance. The term EC50 denotes the concentration at which the effect is half-maximal. Read a low EC50 as a more potent agent. The AUC is concentration integrated over time.
